The target of test [1] is T1, Protein deacetylase HDAC6 (Homo sapiens) (UniProt Q9UBN7).
T1 sequence (whole entry): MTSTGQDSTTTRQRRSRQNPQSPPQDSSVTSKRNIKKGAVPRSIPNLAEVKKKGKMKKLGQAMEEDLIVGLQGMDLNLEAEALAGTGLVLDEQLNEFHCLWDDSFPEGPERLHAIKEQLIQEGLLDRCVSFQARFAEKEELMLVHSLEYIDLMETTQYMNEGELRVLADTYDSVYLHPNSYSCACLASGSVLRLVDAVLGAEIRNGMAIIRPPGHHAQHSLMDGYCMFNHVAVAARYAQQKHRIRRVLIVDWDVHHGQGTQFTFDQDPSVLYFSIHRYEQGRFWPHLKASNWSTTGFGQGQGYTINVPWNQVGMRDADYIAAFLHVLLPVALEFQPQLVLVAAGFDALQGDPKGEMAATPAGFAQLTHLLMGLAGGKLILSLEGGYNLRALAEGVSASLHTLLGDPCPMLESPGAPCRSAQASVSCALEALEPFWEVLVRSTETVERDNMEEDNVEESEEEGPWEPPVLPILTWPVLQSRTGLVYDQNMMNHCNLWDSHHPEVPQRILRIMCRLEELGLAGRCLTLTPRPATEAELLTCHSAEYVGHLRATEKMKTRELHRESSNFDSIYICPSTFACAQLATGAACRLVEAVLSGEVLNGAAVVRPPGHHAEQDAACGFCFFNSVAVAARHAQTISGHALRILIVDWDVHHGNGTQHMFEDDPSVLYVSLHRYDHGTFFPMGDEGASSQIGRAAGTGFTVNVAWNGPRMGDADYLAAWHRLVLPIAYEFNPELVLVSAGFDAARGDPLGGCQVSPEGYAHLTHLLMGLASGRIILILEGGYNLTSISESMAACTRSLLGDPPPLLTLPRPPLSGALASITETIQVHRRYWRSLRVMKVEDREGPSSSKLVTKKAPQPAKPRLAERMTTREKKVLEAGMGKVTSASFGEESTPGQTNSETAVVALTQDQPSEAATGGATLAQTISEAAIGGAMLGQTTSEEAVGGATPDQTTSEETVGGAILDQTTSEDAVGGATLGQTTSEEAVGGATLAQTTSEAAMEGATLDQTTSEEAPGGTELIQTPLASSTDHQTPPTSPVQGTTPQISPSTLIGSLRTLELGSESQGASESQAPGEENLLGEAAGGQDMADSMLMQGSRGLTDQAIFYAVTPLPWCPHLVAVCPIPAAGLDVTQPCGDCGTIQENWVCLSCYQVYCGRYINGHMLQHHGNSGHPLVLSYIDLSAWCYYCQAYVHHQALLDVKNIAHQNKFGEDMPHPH
Nature of the test: Inhibition of HDAC6 in human SEM cells assessed as increase in acetyl-alpha tubulin expression at 0.1 to 10 uM after 24 hrs by immunoblot assay. It is filed as cell-based. In a few lines:
(§1)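 Cells exposed for 24 h at indicated concentrations; lysates immunoblotted for acetyl-α-tubulin, acetyl-histone H3, PARP, with GAPDH as loading control.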

Test [2] concerns SEM cells. Nature of the test: Inhibition of HDAC6/chymotrypsin-like activity of 20S proteasome in human SEM cells assessed as increase in phosphorylated JNK protein expression at 0.1 to 10 uM after 18 hrs by Western blot assay. The class given is cell-based. The method, boiled down: (§2)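 Cells treated 18 h at indicated concentrations; lysates analysed by western blot for heat shock (Grp94, HSP70, HSP40, HSP27), UPR (BIP, ATF4, ATF6, pJNK) and autophagy (LC3B, p62) proteins.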
A general note: Immunoblotting shows a protein as a band on a membrane.

The target of test [3] is T1, Protein deacetylase HDAC6 (Homo sapiens). Briefly: Inhibition of HDAC6 in imatinib-resistant human SUP-B15 cells assessed as increase in acetyl-alpha tubulin expression at 0.1 to 10 uM after 24 hrs by immunoblot assay. It is filed as cell-based. In a few lines: as §1
In test [4] the test system is SEM cells. Briefly: Inhibition of HDAC6/chymotrypsin-like activity of 20S proteasome in human SEM cells assessed as increase in BIP protein expression at 0.1 to 10 uM after 18 hrs by Western blot assay. It is filed as cell-based. In a few lines:
as §2

Test [5] concerns the target T1, Protein deacetylase HDAC6 (Homo sapiens). Briefly: Inhibition of HDAC6 in human HL60 cells assessed as increase in acetyl-alpha tubulin expression at 0.1 to 10 uM after 24 hrs by immunoblot assay. The class given is cell-based. In a few lines:
as §1

In a further test the target is Histone deacetylase 1 (Homo sapiens, UniProt Q13547). Briefly: Inhibition of C-terminal FLAG-His-tagged full length recombinant human HDAC1 expressed in Sf21 insect cells using RHKK(Ac)AMC as substrate by fluorescence-based assay.
Histone deacetylase 1, sequence (Q13547 whole entry): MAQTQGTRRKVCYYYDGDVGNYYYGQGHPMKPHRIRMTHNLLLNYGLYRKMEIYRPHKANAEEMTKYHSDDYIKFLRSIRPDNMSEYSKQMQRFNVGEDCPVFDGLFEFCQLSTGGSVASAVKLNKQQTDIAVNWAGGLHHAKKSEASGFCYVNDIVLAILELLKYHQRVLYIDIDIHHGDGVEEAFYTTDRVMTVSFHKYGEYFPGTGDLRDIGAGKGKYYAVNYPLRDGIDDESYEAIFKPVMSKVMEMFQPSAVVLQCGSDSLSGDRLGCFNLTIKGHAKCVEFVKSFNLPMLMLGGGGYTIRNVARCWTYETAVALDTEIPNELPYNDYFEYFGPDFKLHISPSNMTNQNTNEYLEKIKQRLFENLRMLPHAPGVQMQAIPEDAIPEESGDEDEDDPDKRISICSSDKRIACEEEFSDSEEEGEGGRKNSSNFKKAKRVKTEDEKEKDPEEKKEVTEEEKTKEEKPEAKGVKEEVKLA
The species named for the next test is Homo sapiens. Briefly: Inhibition of HDAC6/chymotrypsin-like activity of 20S proteasome in human HL60 cells assessed as increase in cleaved PARP expression at 0.1 to 10 uM after 24 hrs by immunoblot assay. The class given is cell-based. The method, boiled down:
as §1

SMILES strings stand for the structures. Activity calls are given as the source filed them. The rule behind the calls is not given here.

The IC50 is the concentration that inhibits the measured activity by half. For `C[C@H](NC(=O)[C@H](CC(=O)NCC(C)(C)C)NC(=O)c1ccc(C(=O)NO)cc1)C(=O)NCc1ccccc1`, the inhibition entry (in test [1]; with SEM cells [2]; in test [3]; in the test on SEM cells [4]; in test [5]; in the test filed under Homo sapiens) was “Active” each time. The IC50 on Histone deacetylase 1 turned out to be 6.9 µM.

(Values after ChEMBL document CHEMBL4152390, “Discovery of the First-in-Class Dual Histone Deacetylase-Proteasome Inhibitor” (J Med Chem, 2018).)
